# Peptide text beside a SMILES is read from it.
# Experiments:
# Format in all cases: functional
# Candida albicans [1] = experiment: Antifungal activity against Candida albicans ATCC 10231 assessed as growth inhibition at 100 uM after 24 hrs; conditions: ATCC 10231, 24 h
# Outline: (§1)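 Percent growth inhibition in 96-well microdilution, RPMI-1640. Peptide stocks in DMSO (≤2%), diluted to final 200–12.5 µM. Inoculum adjusted to 1-5 × 10^3 CFU/ml, grown beforehand on Sabouraud–chloramphenicol agar 48 h at 30 °C. Compound-free growth control with matching DMSO, plus sterility control. Incubated 24 h at 35 °C in a moist dark chamber, then read by microplate reader. Amphotericin B as 100% inhibition reference. Duplicates.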
# Candida albicans [2] = experiment: Antifungal activity against Candida albicans ATCC 10231 assessed as growth inhibition at 50 uM after 24 hrs; conditions: ATCC 10231, 24 h; outline: as §1
# Candida albicans [3] = experiment: Antifungal activity against Candida albicans ATCC 10231 assessed as growth inhibition at 25 uM after 24 hrs; conditions: ATCC 10231, 24 h; outline: as §1
# Candida albicans [4] = experiment: Antifungal activity against Candida albicans ATCC 10231 assessed as growth inhibition at 12.5 uM after 24 hrs; conditions: ATCC 10231, 24 h; outline: as §1
# Cryptococcus neoformans [5] = experiment: Antifungal activity against Cryptococcus neoformans ATCC 32264 assessed as growth inhibition at 200 uM after 48 hrs; conditions: ATCC 32264, 48 h
# Outline: (§2)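 Percent growth inhibition by broth microdilution in RPMI-1640. Peptides were dissolved in DMSO (≤2%) and diluted to final 200–12.5 µM. Inoculum 1-5 × 10^3 CFU/ml, cells maintained on Sabouraud agar. Growth control (medium, inoculum, same DMSO, no compound) and sterility control per strain. Plates held 48 h at 35 °C, moist and dark, then read by microplate reader. Amphotericin B positive control. Duplicate tests.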
# Cryptococcus neoformans [6] = experiment: Antifungal activity against Cryptococcus neoformans ATCC 32264 assessed as growth inhibition at 100 uM after 48 hrs; conditions: ATCC 32264, 48 h; outline: as §2
# Cryptococcus neoformans [7] = experiment: Antifungal activity against Cryptococcus neoformans ATCC 32264 assessed as growth inhibition at 50 uM after 48 hrs; conditions: ATCC 32264, 48 h; outline: as §2
# Cryptococcus neoformans [8] = experiment: Antifungal activity against Cryptococcus neoformans ATCC 32264 assessed as growth inhibition at 25 uM after 48 hrs; conditions: ATCC 32264, 48 h; outline: as §2
# Cryptococcus neoformans [9] = experiment: Antifungal activity against Cryptococcus neoformans ATCC 32264 assessed as growth inhibition at 12.5 uM after 48 hrs; conditions: ATCC 32264, 48 h; outline: as §2
# Candida albicans [10] = experiment: Antifungal activity against Candida albicans ATCC 10231 assessed as growth inhibition at 200 uM after 24 hrs; conditions: ATCC 10231, 24 h; outline: as §1
Compound,inhibition at 100 µM (Candida albicans [1]) [%],inhibition at 50 µM (Candida albicans [2]) [%],inhibition at 25 µM (Candida albicans [3]) [%],inhibition at 12.5 µM (Candida albicans [4]) [%],inhibition at 200 µM (Cryptococcus neoformans [5]) [%],inhibition at 100 µM (Cryptococcus neoformans [6]) [%],inhibition at 50 µM (Cryptococcus neoformans [7]) [%],inhibition at 25 µM (Cryptococcus neoformans [8]) [%],inhibition at 12.5 µM (Cryptococcus neoformans [9]) [%],inhibition at 200 µM (Candida albicans [10]) [%]
N=C(N)NCCC[C@H](N)C(=O)N[C@@H](CCC(N)=O)C(=O)N[C@@H](CCCCN)C(=O)N[C@@H](CCCCN)C(N)=O (H-RQKK-NH2),0,0,0,0,100,100,92,62,32,6
CC(=O)N1CCN(c2ccc(OCC3COC(Cn4ccnc4)(c4ccc(Cl)cc4Cl)O3)cc2)CC1 (stereo not given) [KETOCONAZOLE],100,100,100,100,100,100,100,100,100,100
H-RKRRKKK-NH2,12,0,0,0,60,14,19,10,0,43
H-RKWRRKWKK-NH2,76,58,40,15,99,68,14,16,0,100
NCCCC[C@H](NC(=O)[C@H](CCCCN)NC(=O)[C@H](Cc1c[nH]c2ccccc12)NC(=O)[C@@H](N)CCCCN)C(N)=O (H-KWKK-NH2),2,0,0,0,0,0,0,0,0,9
CC[C@H](C)[C@H](NC(=O)[C@H](CCCCN)NC(=O)[C@@H](NC(=O)[C@H](CCC(N)=O)NC(=O)[C@@H](N)CCCNC(=N)N)[C@@H](C)CC)C(=O)N[C@@H](Cc1c[nH]c2ccccc12)C(=O)N[C@@H](Cc1ccccc1)C(=O)N[C@@H](CCC(N)=O)C(=O)N[C@@H](CC(N)=O)C(=O)N[C@@H](CCCNC(=N)N)C(=O)N[C@@H](CCCNC(=N)N)C(=O)N[C@@H](CCSC)C(=O)N[C@@H](CCCCN)C(=O)N[C@@H](Cc1c[nH]c2ccccc12)C(=O)N[C@@H](CCCCN)C(=O)N[C@@H](CCCCN)C(N)=O [PENETRATIN],100,95,91,4,100,100,100,100,90,100
C[C@@H]1[C@H](O)[C@@H](C)/C=C/C=C/C=C/C=C/C=C/C=C/C=C/[C@H](O[C@@H]2O[C@H](C)[C@@H](O)[C@H](N)[C@@H]2O)C[C@@H]2O[C@](O)(C[C@@H](O)C[C@@H](O)[C@H](O)CC[C@@H](O)C[C@@H](O)CC(=O)O[C@H]1C)C[C@H](O)[C@H]2C(=O)O [AMPHOTERICIN B],100,100,100,100,100,100,100,100,100,100
H-RKFRRKFKK-NH2,44,33,23,0,73,11,13,9,0,61
H-RKRRKWKK-NH2,13,0,0,0,100,33,11,6,0,29
H-WKQKNIKWRFRQKMIR-NH2,52,0,0,0,96,92,36,28,0,60

# Reference: ChEMBL document CHEMBL1152848, “Penetratin and derivatives acting as antifungal agents” (2009)
